# Experimental data of several laboratories.
# Compare with care: the assays were run in different laboratories.
# Target: Calcium/calmodulin-dependent protein kinase type II subunit delta (CAMK2D, Homo sapiens, UniProt Q13557)
Compound,test,conditions,remaining binding [%]
c1cnn2ncc(-c3ccnc(N4CCC45COC5)n3)c2c1,binding,1 µM,83
C=CC(=O)N1CCC(C(=O)NCC(=O)N2CCN(c3nc(-c4cnc(N)nc4C(F)F)nc(N4CCOCC4)n3)CC2)CC1,"binding, competition with immobilised ligand",1 µM,100
CN(CCCC(F)(F)F)c1nccc(-c2cnn3ncccc23)n1,binding,1 µM,100
Nc1ncc2c(n1)-c1c([nH]c3ccc(C#CC4CC4)cc13)CCCC2,"binding, competition with immobilised ligand",1 µM,95
CCS(=O)(=O)c1cc2cc(C[C@](O)(CC(C)(C)c3ccc(F)cc3C(N)=O)C(F)(F)F)[nH]c2cn1,"cell-free assay, competition with immobilised ligand",1 µM,100
FC(F)(F)Oc1cccc(-c2cnc3ccc(-c4ccncc4)nn23)c1,"cell-free assay, competition with immobilised ligand",5 µM,33
O=C(c1ccc(Nc2ncc(Cl)c(-c3cc4ccccc4s3)n2)cc1)N1CCC(N2CCCC2)CC1,"binding, competition with immobilised ligand",1 µM,80
CN(c1nccc(-c2cnn3ncccc23)n1)C1CC1,binding,1 µM,100
CN(c1ccnc(CNc2nc(Nc3ccc4c(c3)CC(=O)N4)ncc2C(F)(F)F)n1)S(C)(=O)=O,"cell-free assay, competition with immobilised ligand",1 µM,100
Cc1cnn2ncc(-c3ccnc(N(C)C)n3)c2c1,binding,1 µM,78
COc1cnc(Nc2cccc(S(N)(=O)=O)c2)nc1N1CCN(c2ccccc2)CC1,"binding, competition with immobilised ligand",1 µM,92
CNC(=O)Nc1ccc2c(c1)CC[C@@]21OC(=O)N(CC(=O)N(Cc2ccc(F)cc2)[C@@H](C)C(F)(F)F)C1=O,"cell-free assay, competition with immobilised ligand",1 µM,91
C[C@@H](c1ccc(-n2cnc3c(N)ncnc32)cc1)N1CCc2nn(C)c(Cc3ccccc3)c2C1=O,"binding, competition with immobilised ligand",0.1 µM,93
O=C(NCC1CCOCC1)c1n[nH]cc1NC(=O)c1c(F)cccc1F,"binding, competition with immobilised ligand",1 µM,89
N[C@@H]1CCN(c2nccc(-c3cnn4ncccc34)n2)C1,binding,1 µM,100
O=C(NCCCN1CCOCC1)c1ccc(Nc2nccc(-c3cc4ccccc4s3)n2)cc1,"binding, competition with immobilised ligand",1 µM,86
CS(=O)(=O)c1cc(C2(NC(=O)c3cncc4c3cnn4-c3ccc(F)cc3)CC2)ccn1,"cell-free assay, competition with immobilised ligand",1 µM,76
C[C@@H]1CCN(c2nccc(-c3cnn4ncccc34)n2)C1,binding,1 µM,100
O=c1nc(-c2ccccn2)sc2ccccc12,"cell-free assay, competition with immobilised ligand",1 µM,90
COc1cnc(Nc2cccc(S(N)(=O)=O)c2)nc1N1CCN(c2ccccc2)C(=O)C1,"binding, competition with immobilised ligand",1 µM,100
O=C(c1ccc(Nc2ncc(Cl)c(-c3ccc(Cl)s3)n2)cc1)N1CCC(N2CCCC2)CC1,"binding, competition with immobilised ligand",1 µM,75
Cn1nc(C(F)(F)F)cc1-c1cnc(N2CCc3cc(S(=O)(=O)Nc4c(F)cc(Cl)cc4F)cc(N4CCCC4=O)c32)nc1,"cell-free assay, competition with immobilised ligand",1 µM,99
